Experimental data as given in ChEMBL document CHEMBL1932938, “From COX-2 inhibitor nimesulide to potent anti-cancer agent: synthesis, in vitro, in vivo and pharmacokinetic evaluation” (Eur J Med Chem, 2012).

Tests used:
SK-BR-3 [1] = experiment: Cell cycle arrest in human SK-BR-3 cells assessed as accumulation at Sub-G1 phase at 0.25 uM after 12 hrs using propidium iodide staining by FACS analysis; assay type: functional
RXF 393 = experiment: Growth inhibition of human RXF393 cells after 48 hrs by SRB assay; assay type: functional
SK-BR-3 [2] = experiment: Cell cycle arrest in human SK-BR-3 cells assessed as accumulation at G2/M phase at 5 uM after 18 hrs using propidium iodide staining by FACS analysis; assay type: functional
In short: (§1)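 SKBR-3 cells in RPMI1640 with 10% heat-inactivated FBS at 37 °C and 5% CO₂ were treated for the stated times. Cells were fixed overnight in 70% EtOH at −20 °C, then stained with propidium iodide buffer (38 mM sodium citrate pH 7.5, 69 µM PI, 120 µg/mL RNase A) for 15 min at room temperature in the dark. Up to 1×10⁴ gated cells were analyzed by flow cytometry, giving percent distribution per phase.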

UACC-62 = experiment: Growth inhibition of human UACC62 cells after 48 hrs by SRB assay; assay type: functional
SK-BR-3 [3] = experiment: Cell cycle arrest in human SK-BR-3 cells assessed as accumulation at G1 phase at 0.25 uM after 6 hrs using propidium iodide staining by FACS analysis; assay type: functional; in short: as §1
K562 = experiment: Growth inhibition of human K562 cells after 48 hrs by SRB assay; assay type: functional
HL-60(TB) = experiment: Growth inhibition of human HL-60(TB) cells after 48 hrs by SRB assay; assay type: functional
In short: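 Tested in the 60-cell-line panel of the NCI Developmental Therapeutics Program with 48 h drug exposure. The read-out is cellular protein.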

SK-BR-3 [4] = experiment: Cell cycle arrest in human SK-BR-3 cells assessed as accumulation at S phase at 0.25 uM after 18 hrs using propidium iodide staining by FACS analysis; assay type: functional
SK-BR-3 [5] = experiment: Cell cycle arrest in human SK-BR-3 cells assessed as accumulation at G1 phase at 0.50 uM after 3 hrs using propidium iodide staining by FACS analysis; assay type: functional; in short: as §1
SK-BR-3 [6] = experiment: Cell cycle arrest in human SK-BR-3 cells assessed as accumulation at G1 phase at 0.50 uM after 18 hrs using propidium iodide staining by FACS analysis; assay type: functional; in short: as §1
HT-29 [7] = experiment: Cytotoxicity against human HT-29 cells after 48 hrs by MTT assay; assay type: functional, cell-based; details: HT-29, 48 h
In short: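 HT29 cells (ATCC) kept in RPMI1640 with 10% heat-inactivated FBS, L-glutamine and pyruvate at 37 °C, 5% CO2. Cells plated 24 h, then exposed 48 h to graded compound concentrations in DMSO (0.1% final) beside vehicle controls. Incubated 2 h with 0.5 mg/ml MTT, formazan dissolved in DMSO, A570 read. Six replicates; IC50 from viability.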

SK-BR-3 [8] = experiment: Cell cycle arrest in human SK-BR-3 cells assessed as accumulation at G1 phase at 5 uM after 6 hrs using propidium iodide staining by FACS analysis; assay type: functional; in short: as §1
SK-BR-3 [9] = experiment: Cell cycle arrest in human SK-BR-3 cells assessed as accumulation at G2/M phase at 0.25 uM after 24 hrs using propidium iodide staining by FACS analysis; assay type: functional; in short: as §1
A549 = experiment: Growth inhibition of human A549 cells after 48 hrs by SRB assay; assay type: functional
HT-29 [10] = experiment: Growth inhibition of human HT-29 cells after 48 hrs by SRB assay; assay type: functional
OVCAR-8 = experiment: Growth inhibition of human OVCAR8 cells after 48 hrs by SRB assay; assay type: functional
SK-BR-3 [11] = experiment: Cell cycle arrest in human SK-BR-3 cells assessed as accumulation at Sub-G1 phase at 0.50 uM after 18 hrs using propidium iodide staining by FACS analysis; assay type: functional
SK-BR-3 [12] = experiment: Cell cycle arrest in human SK-BR-3 cells assessed as accumulation at S phase at 0.25 uM after 12 hrs using propidium iodide staining by FACS analysis; assay type: functional
PC-3 = experiment: Growth inhibition of human PC3 cells after 48 hrs by SRB assay; assay type: functional
SF-268 = experiment: Growth inhibition of human SF268 cells after 48 hrs by SRB assay; assay type: functional
HCT-15 = experiment: Growth inhibition of human HCT15 cells after 48 hrs by SRB assay; assay type: functional
SK-BR-3 [13] = experiment: Cell cycle arrest in human SK-BR-3 cells assessed as accumulation at Sub-G1 phase at 0.10 uM after 6 hrs using propidium iodide staining by FACS analysis; assay type: functional
NCI-H522 = experiment: Growth inhibition of human NCI-H522 cells after 48 hrs by SRB assay; assay type: functional
Mus musculus = experiment: Acute toxicity in nude mouse assessed as body weight loss at 100 to 400 mg/kg administered as single dose measured after 2 weeks; assay type: organism-based; set-up: dose 100-400 mg/kg; details: in vivo, 336 h
SK-BR-3 [14] = experiment: Cell cycle arrest in human SK-BR-3 cells assessed as accumulation at Sub-G1 phase at 0.10 uM after 12 hrs using propidium iodide staining by FACS analysis; assay type: functional
[15] = Apparent volume of distribution during terminal phase in Sprague-Dawley rat at 20 mg/kg, ip; assay type: ADME, organism-based; set-up: dose 20 mg/kg, route intraperitoneal; details: in vivo, read-out: Vz/F
In short: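 Male Sprague–Dawley rats (300–350 g), n=3, fasted overnight with water available, given a single 20 mg/kg i.p. dose in PBS with 0.1% Tween80 and 20% DMSO. Blood drawn into heparinized tubes at 0, 0.25, 0.5, 1, 2, 4, 8 and 24 h. Plasma measured by LC-MS/MS against an internal standard. Parameters from non-compartmental analysis.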

SK-BR-3 [16] = experiment: Cell cycle arrest in human SK-BR-3 cells assessed as accumulation at G2/M phase at 5 uM after 24 hrs using propidium iodide staining by FACS analysis; assay type: functional; in short: as §1
SK-BR-3 [17] = experiment: Cell cycle arrest in human SK-BR-3 cells assessed as accumulation at S phase at 0.25 uM after 24 hrs using propidium iodide staining by FACS analysis; assay type: functional
SK-BR-3 [18] = experiment: Cell cycle arrest in human SK-BR-3 cells assessed as accumulation at S phase at 5 uM after 24 hrs using propidium iodide staining by FACS analysis; assay type: functional
SK-BR-3 [19] = experiment: Cell cycle arrest in human SK-BR-3 cells assessed as accumulation at G2/M phase at 0.10 uM after 24 hrs using propidium iodide staining by FACS analysis; assay type: functional; in short: as §1

Cc1ccc(C)c(COc2cc(NC(=O)c3ccc4c(c3)OCO4)ccc2N(C)S(C)(=O)=O)c1
Activity (SK-BR-3 [1]): 6.85%
growth inhibition (GI) (RXF 393): Dose-dependent effect
GI50 (RXF 393; RXF 393, 48 h): 128 nM
TGI (RXF 393; RXF 393, 48 h): 403 nM
Activity (SK-BR-3 [2]): 21.8%
growth inhibition (GI) (UACC-62): Dose-dependent effect
GI50 (UACC-62; UACC-62, 48 h): 414 nM
TGI (UACC-62; UACC-62, 48 h): > 100000 nM
CC50 (UACC-62; UACC-62, 48 h, read-out: LC50 (the source's name)): > 100000 nM
Activity (SK-BR-3 [3]): 72.21%
growth inhibition (GI) (K562): Dose-dependent effect
GI50 (K562; K562, 48 h): 40.3 nM
TGI (K562; K562, 48 h): > 100000 nM
CC50 (K562; K562, 48 h, read-out: LC50 (the source's name)): > 100000 nM
growth inhibition (GI) (HL-60(TB)): Dose-dependent effect
GI50 (HL-60(TB); HL-60, 48 h): 26.9 nM
TGI (HL-60(TB); HL-60, 48 h): 96.7 nM
CC50 (HL-60(TB); HL-60, 48 h, read-out: LC50 (the source's name)): > 100000 nM
Activity (SK-BR-3 [4]): 6.81%
Activity (SK-BR-3 [5]): 67.14%
Activity (SK-BR-3 [6]): 61.19%
IC50 (HT-29 [7]): 460 nM
Activity (SK-BR-3 [8]): 64.76%
Activity (SK-BR-3 [9]): 22.53%
growth inhibition (GI) (A549): Dose-dependent effect
GI50 (A549; A549, 48 h): 278 nM
TGI (A549; A549, 48 h): 13600 nM
CC50 (A549; A549, 48 h, read-out: LC50 (the source's name)): > 100000 nM
growth inhibition (GI) (HT-29 [10]): Dose-dependent effect
GI50 (HT-29 [10]; HT-29, 48 h): 77.2 nM
TGI (HT-29 [10]; HT-29, 48 h): 419 nM
CC50 (HT-29 [10]; HT-29, 48 h, read-out: LC50 (the source's name)): > 100000 nM
growth inhibition (GI) (OVCAR-8): Dose-dependent effect
GI50 (OVCAR-8; OVCAR-8, 48 h): 265 nM
TGI (OVCAR-8; OVCAR-8, 48 h): > 100000 nM
CC50 (OVCAR-8; OVCAR-8, 48 h, read-out: LC50 (the source's name)): > 100000 nM
Activity (SK-BR-3 [11]): 8.47%
Activity (SK-BR-3 [12]): 6.14%
growth inhibition (GI) (PC-3): Dose-dependent effect
GI50 (PC-3; PC-3, 48 h): 67.7 nM
TGI (PC-3; PC-3, 48 h): > 100000 nM
growth inhibition (GI) (SF-268): Dose-dependent effect
GI50 (SF-268; SF-268, 48 h): 288 nM
TGI (SF-268; SF-268, 48 h): > 100000 nM
CC50 (SF-268; SF-268, 48 h, read-out: LC50 (the source's name)): > 100000 nM
growth inhibition (GI) (HCT-15): Dose-dependent effect
GI50 (HCT-15; HCT-15, 48 h): 289 nM
TGI (HCT-15; HCT-15, 48 h): > 100000 nM
CC50 (HCT-15; HCT-15, 48 h, read-out: LC50 (the source's name)): > 100000 nM
Activity (SK-BR-3 [13]): 3.6%
growth inhibition (GI) (NCI-H522): Dose-dependent effect
GI50 (NCI-H522; NCI-H522, 48 h): 33.5 nM
TGI (NCI-H522; NCI-H522, 48 h): 240 nM
CC50 (NCI-H522; NCI-H522, 48 h, read-out: LC50 (the source's name)): > 100000 nM
Activity (Mus musculus): Non-toxic
Activity (SK-BR-3 [14]): 5.27%
Vd/F [15]: 2.16 L/kg
Activity (SK-BR-3 [16]): 28.29%
Activity (SK-BR-3 [17]): 10.87%
Activity (SK-BR-3 [18]): 11.53%
Activity (SK-BR-3 [19]): 11.23%
